Experiments:
[1] = biological target: T1, Histone deacetylase 8 (Homo sapiens, UniProt Q9BY41); assay: Inhibition of recombinant human N-terminal His6-SUMO-tagged C-terminal SII-tagged HDAC8 expressed in Escherichia coli (BL21) DE3 pLysS cells using BocLys(trifluoroacetyl)-AMC as substrate incubated for 30 mins by fluorescence assay
T1 sequence (Q9BY41 whole entry): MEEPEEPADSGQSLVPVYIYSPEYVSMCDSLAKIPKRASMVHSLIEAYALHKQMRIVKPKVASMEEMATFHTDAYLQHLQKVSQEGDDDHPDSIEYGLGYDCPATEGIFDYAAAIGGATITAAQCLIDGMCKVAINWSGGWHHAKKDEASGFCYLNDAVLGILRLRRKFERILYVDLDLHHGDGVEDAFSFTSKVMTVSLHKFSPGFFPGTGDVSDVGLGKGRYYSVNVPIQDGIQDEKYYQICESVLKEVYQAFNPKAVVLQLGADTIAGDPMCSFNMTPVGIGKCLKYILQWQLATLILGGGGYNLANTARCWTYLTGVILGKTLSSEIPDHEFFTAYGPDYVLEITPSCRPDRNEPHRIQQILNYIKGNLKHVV
Outline: (§1)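 Catalytic-domain HDAC4 (His6-SUMO/SII-tagged) and full-length codon-optimized human HDAC8 were expressed in E. coli BL21 DE3 pLysS from pET14b. Both were assayed in a two-step fluorogenic format with Boc-Lys(trifluoroacetyl)-AMC, followed by trypsin development. Compounds were screened first at 50 µM for residual activity.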

[2] = biological target: T2, Histone deacetylase 7 (Homo sapiens, UniProt Q8WUI4); assay: Inhibition of recombinant human N-terminal GST-tagged HDAC7 (518 to end residues) expressed in baculovirus infected sf9 insect cells using BocLys(trifluoroacetyl)-AMC as substrate incubated for 30 mins by fluorescence assay
T2 sequence (Q8WUI4 whole entry): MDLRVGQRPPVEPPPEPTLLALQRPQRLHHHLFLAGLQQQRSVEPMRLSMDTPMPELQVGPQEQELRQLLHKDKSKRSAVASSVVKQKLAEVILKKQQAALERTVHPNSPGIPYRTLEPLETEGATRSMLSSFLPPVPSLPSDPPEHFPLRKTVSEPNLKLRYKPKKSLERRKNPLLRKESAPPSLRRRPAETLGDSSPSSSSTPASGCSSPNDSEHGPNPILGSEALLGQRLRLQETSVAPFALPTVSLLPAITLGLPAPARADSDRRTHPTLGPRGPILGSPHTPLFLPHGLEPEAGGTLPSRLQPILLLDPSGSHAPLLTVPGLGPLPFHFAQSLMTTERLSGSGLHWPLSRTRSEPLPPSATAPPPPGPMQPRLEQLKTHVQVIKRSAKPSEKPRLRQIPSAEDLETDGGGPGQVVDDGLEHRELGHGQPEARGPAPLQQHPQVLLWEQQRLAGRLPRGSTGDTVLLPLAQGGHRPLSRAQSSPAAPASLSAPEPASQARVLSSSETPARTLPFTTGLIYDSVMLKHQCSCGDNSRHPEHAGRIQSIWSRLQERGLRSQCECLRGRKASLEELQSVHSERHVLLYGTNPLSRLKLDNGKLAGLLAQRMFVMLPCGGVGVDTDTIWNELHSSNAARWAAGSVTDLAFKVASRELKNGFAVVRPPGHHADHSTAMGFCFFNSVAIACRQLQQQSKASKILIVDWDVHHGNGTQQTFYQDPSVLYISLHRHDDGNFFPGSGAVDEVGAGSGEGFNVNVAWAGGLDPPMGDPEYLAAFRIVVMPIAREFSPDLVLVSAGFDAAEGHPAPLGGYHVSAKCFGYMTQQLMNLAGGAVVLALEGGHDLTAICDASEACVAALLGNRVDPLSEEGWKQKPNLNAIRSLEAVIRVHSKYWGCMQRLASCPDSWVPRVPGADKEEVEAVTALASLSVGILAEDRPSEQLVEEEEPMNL
Outline: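 Recombinant HDAC7 was tested in a two-step fluorogenic assay. Boc-Lys(trifluoroacetyl)-AMC serves as substrate, then trypsin releases the fluorophore.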

[3] = biological target: T3, Histone deacetylase 4 (Homo sapiens, UniProt P56524); assay: Binding affinity to recombinant human N-terminal His6-SUMO-tagged C-terminal SII-tagged HDAC4 expressed in Escherichia coli (BL21) DE3 pLysS cells assessed as melting temperature at 100 uM for 15 mins by thermal shift assay
T3 sequence (P56524 whole entry, the tested form may be a part): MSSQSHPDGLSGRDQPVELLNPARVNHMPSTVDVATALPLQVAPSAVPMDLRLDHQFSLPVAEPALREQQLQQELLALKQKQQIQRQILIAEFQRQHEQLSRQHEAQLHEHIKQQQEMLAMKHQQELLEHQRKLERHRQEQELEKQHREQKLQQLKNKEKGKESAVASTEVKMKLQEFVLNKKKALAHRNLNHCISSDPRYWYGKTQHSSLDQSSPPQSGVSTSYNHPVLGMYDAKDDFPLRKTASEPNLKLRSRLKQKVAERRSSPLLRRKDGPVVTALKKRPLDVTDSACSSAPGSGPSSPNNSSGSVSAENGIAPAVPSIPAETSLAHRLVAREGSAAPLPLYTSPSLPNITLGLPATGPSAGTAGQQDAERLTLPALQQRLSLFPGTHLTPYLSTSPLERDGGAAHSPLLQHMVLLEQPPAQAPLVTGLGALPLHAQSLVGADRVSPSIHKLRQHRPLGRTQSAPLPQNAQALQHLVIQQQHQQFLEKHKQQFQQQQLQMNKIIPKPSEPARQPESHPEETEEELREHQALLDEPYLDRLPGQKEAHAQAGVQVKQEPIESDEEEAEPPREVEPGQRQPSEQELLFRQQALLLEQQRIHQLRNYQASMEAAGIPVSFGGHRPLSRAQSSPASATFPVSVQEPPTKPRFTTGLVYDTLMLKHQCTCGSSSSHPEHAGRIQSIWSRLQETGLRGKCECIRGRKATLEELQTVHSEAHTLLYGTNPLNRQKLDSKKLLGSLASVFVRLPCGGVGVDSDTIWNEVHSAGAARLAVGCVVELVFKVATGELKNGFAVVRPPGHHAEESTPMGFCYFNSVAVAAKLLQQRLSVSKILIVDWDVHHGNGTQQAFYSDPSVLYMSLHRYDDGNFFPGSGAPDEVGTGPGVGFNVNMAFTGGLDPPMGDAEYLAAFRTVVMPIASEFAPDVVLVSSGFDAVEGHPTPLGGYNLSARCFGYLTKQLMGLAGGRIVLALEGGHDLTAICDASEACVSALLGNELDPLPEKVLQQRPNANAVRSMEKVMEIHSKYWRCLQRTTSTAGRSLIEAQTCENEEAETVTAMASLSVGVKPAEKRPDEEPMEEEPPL
Outline: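 HDAC4 catalytic domain (His6-SUMO/SII, E. coli) at 3 µM was mixed with 100 µM compound in DMSO and held 15 min at 30 °C, then 60 min more at 30 °C. Temperature was stepped by 2 °C with 10 min holds and samples were taken at each step. Samples were centrifuged at 18000g, 4 °C, and the soluble protein was run on SDS-PAGE. Band intensities were fitted to a logistic function, and Tm is the inflection point.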

[4] = biological target: Histone deacetylase 1 (Homo sapiens, UniProt Q13547); assay: Inhibition of recombinant human C-terminal His6-FLAG-tagged HDAC1 (1 to end residues) expressed in sf9 insect cells using Boc-Lys(acetyl)-AMC as substrate incubated for 30 mins by fluorescence assay
Chain of Histone deacetylase 1 (Q13547 whole entry): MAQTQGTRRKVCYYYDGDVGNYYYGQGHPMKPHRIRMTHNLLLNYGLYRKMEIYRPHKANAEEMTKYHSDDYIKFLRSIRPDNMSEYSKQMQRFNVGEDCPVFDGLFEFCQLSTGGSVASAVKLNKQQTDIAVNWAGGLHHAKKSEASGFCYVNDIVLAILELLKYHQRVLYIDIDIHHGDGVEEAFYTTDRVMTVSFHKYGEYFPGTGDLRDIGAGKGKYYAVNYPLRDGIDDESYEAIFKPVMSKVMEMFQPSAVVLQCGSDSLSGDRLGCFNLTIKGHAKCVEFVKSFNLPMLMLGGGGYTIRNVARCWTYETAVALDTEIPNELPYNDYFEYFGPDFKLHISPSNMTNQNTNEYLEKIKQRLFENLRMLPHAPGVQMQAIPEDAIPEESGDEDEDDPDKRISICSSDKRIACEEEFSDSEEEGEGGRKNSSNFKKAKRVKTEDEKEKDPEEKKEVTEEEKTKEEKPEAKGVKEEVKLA
Outline: (§2)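 Two-step fluorogenic assay with recombinant HDAC1, 2, 3 or 6. Deacetylation of Boc-Lys(acetyl)-AMC is followed by trypsin conversion of the deacetylated product to a fluorescent signal.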

[5] = biological target: Vascular endothelial growth factor receptor 2 (Homo sapiens, UniProt P35968); assay: Inhibition of human VEGFR2 in HUVEC cells assessed as reduction in VEGFR2 phosphorylation at 10 uM incubated for 30 mins by anti-phospho VEGF Tyr 1175 antibody based assay relative to control; type: cell-based
Outline: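 HUVECs were seeded at 4000–5000 per well in DMEM with 10% FCS for 12 h, then held 24 h in serum. Compound (10 µM) was added with serum for 30 min at 37 °C. Cells were fixed in 4% formaldehyde and probed with anti-phospho-VEGFR Tyr1175 (1:1000), then an HRP secondary (1:5000). TMB signal was stopped with 2N H2SO4 and read at 450 nm. Percent inhibition is normalized to control.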

[6] = biological target: T3, Histone deacetylase 4; assay: Inhibition of recombinant human N-terminal His6-SUMO-tagged C-terminal SII-tagged HDAC4 expressed in Escherichia coli (BL21) DE3 pLysS cells assessed as residual activity at 50 uM using BocLys(trifluoroacetyl)-AMC as substrate incubated for 30 mins by fluorescence assay relative to control; outline: as §1
[7] = biological target: Histone deacetylase 2 (Homo sapiens, UniProt Q92769); assay: Inhibition of recombinant human HDAC2 Boc-Lys(acetyl)-AMC as substrate incubated for 30 mins by fluorescence assay; outline: as §2
Chain of Histone deacetylase 2 (Q92769 whole entry, the tested form may be a part): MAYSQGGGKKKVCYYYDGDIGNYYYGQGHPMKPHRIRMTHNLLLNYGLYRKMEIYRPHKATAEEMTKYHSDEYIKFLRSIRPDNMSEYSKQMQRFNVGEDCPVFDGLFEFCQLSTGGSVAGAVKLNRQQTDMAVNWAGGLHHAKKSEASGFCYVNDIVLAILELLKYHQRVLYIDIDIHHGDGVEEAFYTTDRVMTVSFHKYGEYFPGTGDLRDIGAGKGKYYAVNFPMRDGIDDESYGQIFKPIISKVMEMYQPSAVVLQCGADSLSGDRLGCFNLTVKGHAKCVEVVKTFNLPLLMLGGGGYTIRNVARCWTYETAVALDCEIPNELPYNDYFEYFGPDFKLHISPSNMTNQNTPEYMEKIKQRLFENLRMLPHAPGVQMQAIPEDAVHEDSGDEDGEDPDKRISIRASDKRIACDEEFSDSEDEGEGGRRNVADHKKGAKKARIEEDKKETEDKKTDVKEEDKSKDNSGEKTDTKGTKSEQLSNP

[8] = biological target: Histone deacetylase 3/Nuclear receptor corepressor 2 (HDAC3/NCoR2) (Homo sapiens, UniProt O15379); assay: Inhibition of C-terminal His-tagged recombinant human HDAC3 (1 to 428 residues)/N-terminal GST-tagged recombinant human NCoR2 (395 to 489 residues) co-expressed in baculovirus infected Sf9 cells using Boc-Lys(acetyl)-AMC as substrate incubated for 30 mins by fluorescence assay; outline: as §2
Chain of Histone deacetylase 3/Nuclear receptor corepressor 2 (HDAC3/NCoR2) (O15379 whole entry, the tested form may be a part): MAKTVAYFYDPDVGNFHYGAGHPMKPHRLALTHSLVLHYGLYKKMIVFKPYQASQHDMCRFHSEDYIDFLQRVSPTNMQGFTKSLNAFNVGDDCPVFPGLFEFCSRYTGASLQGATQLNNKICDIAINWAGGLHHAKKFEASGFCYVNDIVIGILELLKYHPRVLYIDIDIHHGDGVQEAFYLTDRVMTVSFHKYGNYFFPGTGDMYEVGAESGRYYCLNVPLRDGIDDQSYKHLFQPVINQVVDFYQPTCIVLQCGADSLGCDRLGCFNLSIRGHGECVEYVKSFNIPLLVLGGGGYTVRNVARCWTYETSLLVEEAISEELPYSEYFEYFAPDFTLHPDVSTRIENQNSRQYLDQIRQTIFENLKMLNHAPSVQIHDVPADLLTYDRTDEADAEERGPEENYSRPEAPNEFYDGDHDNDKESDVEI
Chain of Histone deacetylase 3/Nuclear receptor corepressor 2 (HDAC3/NCoR2) (Q9Y618 whole entry, further chain, the tested form may be a part): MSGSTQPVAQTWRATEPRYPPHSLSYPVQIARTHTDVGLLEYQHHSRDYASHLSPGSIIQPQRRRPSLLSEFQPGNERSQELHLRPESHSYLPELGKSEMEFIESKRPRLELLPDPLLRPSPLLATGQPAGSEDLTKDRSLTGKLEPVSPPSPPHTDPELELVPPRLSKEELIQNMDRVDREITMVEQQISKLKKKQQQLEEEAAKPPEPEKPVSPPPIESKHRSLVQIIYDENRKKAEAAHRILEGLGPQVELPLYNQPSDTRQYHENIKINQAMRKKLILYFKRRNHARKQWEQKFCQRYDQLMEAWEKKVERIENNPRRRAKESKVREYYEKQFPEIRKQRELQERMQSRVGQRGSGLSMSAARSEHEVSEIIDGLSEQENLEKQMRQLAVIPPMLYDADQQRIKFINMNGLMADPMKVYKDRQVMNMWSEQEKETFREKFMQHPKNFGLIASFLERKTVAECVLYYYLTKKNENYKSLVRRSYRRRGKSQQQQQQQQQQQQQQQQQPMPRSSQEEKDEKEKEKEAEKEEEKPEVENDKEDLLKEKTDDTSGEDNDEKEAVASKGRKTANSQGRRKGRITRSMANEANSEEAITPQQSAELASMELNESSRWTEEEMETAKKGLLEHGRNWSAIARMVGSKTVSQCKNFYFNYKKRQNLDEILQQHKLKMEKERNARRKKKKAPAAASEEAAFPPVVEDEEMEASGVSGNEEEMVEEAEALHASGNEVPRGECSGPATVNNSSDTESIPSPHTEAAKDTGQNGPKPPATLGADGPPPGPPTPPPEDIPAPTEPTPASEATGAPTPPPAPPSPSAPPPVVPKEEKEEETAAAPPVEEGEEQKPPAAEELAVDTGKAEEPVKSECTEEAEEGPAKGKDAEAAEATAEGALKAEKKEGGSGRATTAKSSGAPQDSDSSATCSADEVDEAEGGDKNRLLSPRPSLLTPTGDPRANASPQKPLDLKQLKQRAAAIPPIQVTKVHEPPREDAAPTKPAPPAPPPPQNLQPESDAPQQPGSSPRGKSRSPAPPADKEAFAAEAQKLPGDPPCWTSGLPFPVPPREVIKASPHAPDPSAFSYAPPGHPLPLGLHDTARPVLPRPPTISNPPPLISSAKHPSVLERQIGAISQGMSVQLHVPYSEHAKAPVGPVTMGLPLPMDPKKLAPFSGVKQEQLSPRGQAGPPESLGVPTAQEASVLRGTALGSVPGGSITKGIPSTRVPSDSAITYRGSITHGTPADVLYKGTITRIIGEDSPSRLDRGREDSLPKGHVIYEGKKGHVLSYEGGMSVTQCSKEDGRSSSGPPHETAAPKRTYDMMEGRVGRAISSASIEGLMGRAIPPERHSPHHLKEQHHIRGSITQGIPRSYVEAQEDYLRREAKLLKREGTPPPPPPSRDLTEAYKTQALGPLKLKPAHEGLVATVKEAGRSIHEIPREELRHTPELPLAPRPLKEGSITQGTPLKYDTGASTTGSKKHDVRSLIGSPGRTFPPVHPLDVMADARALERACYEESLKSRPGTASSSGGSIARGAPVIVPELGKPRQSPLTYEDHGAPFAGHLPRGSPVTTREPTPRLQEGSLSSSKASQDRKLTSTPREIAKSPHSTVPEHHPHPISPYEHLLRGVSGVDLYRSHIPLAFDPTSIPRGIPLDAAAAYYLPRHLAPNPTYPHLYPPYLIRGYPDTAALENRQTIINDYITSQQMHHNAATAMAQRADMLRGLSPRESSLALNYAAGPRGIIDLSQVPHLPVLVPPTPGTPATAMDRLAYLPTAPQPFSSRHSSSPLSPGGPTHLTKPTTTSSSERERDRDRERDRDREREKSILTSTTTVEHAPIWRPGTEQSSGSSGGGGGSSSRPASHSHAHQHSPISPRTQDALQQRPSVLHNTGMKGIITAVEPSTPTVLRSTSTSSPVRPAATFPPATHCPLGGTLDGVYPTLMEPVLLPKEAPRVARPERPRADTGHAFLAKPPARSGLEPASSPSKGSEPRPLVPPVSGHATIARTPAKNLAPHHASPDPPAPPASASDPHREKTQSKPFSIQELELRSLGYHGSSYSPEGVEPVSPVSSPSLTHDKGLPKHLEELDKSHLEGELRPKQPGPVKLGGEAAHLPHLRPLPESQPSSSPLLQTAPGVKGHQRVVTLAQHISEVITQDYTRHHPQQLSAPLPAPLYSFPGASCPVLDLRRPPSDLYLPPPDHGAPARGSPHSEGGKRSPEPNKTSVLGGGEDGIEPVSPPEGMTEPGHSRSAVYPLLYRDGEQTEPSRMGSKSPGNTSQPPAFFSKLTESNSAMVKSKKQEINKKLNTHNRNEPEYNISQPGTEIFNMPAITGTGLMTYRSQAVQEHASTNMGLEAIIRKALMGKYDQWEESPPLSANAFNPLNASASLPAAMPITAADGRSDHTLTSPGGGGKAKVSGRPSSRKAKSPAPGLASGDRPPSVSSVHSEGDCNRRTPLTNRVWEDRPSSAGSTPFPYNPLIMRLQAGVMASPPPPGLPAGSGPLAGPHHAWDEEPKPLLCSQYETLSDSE

Compound: O=C1NC(=O)/C(=C\c2ccc(OCC(=O)N3N=C(c4ccc(F)cc4)CC3c3ccc(Cl)c(Cl)c3)cc2)S1 (configuration not stated)
- IC50 [1]: 25 µM
- IC50 [2]: 6.7 µM
- Tm [3]: 57.3 °C
- IC50 [4]: 11 µM
- inhibition [5]: 22.4%
- Activity [6]: 13%
- IC50 [7]: 21 µM
- IC50 [8]: 11 µM

Compound: O=C1NC(=O)/C(=C\c2ccc(OCC(=O)N3N=C(c4ccc(F)cc4)CC3c3ccco3)cc2)S1 (configuration not stated)
- IC50 [1]: > 50 µM
- IC50 [2]: > 50 µM
- IC50 [4]: > 50 µM
- inhibition [5]: 56.7%
- Activity [6]: 36%
- IC50 [7]: > 50 µM
- IC50 [8]: > 50 µM

Compound: O=C1NC(=O)/C(=C\c2ccc(OCC(=O)N3N=C(c4ccccc4)CC3c3ccc(Cl)c(Cl)c3)cc2)S1 (configuration not stated)
- IC50 [1]: 10 µM
- IC50 [2]: > 50 µM
- Tm [3]: 56.7 °C
- IC50 [4]: 4.9 µM
- Activity [6]: 5.9%
- IC50 [7]: 13 µM
- IC50 [8]: 9.1 µM

Source: ChEMBL document CHEMBL5120742, “Multi-target weapons: diaryl-pyrazoline thiazolidinediones simultaneously targeting VEGFR-2 and HDAC cancer hallmarks” (RSC Med Chem, 2021)
